Assay results published in ChEMBL document CHEMBL1144771, “Synthesis of 1-substituted 3-pyridinylmethylidenylindolin-2-ones and 1-substituted 3-quinolinylmethylidenylindolin-2-ones as the enhancers of ATRA-induced differentiation in HL-60 cells” (Bioorg Med Chem, 2008).
Calls of active or inactive are those of the source. The calls are words filed in the database; no cut-off is given here.

Columns and labels:
HL-60 [1] = experiment: Cytotoxicity against human HL60 cells at 1.0 uM after 72 hrs by MTT assay; format: functional
Procedure, shortened: (§1)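 Log-phase HL-60 cells at 4×10^4 cells/mL in RPMI-1640 with 10% FBS, 37 °C, 5% CO2. Treated 72 h with compound, with or without 5 nM ATRA. Cells washed in cold PBS, given MTT (5 mg/mL solution) in HBSS for 2 h at 37 °C in the dark. Formazan dissolved in DMSO, absorbance read at 570 nm. Viability given as % of vehicle control; means ± SD, four independent experiments.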

HL-60 [2] = experiment: Induction of cell differentiation in human HL60 cells at 1.0 uM after 72 hrs by NBT reduction assay; format: functional
HL-60 [3] = experiment: Induction of cell differentiation in human HL60 cells at 0.1 uM after 72 hrs by NBT reduction assay; format: functional
HL-60 [4] = experiment: Cytotoxicity against human HL60 cells at 0.1 uM after 72 hrs by MTT assay relative to control; format: functional; procedure, shortened: as §1
HL-60 [5] = experiment: Induction of cell differentiation in human HL60 cells at 0.5 uM after 72 hrs by NBT reduction assay; format: functional
HL-60 [6] = experiment: Cytotoxicity against human HL60 cells at 0.5 uM after 72 hrs by MTT assay relative to control; format: functional; procedure, shortened: as §1
HL-60 [7] = experiment: Induction of cell differentiation in human HL60 cells at 2.5 uM after 72 hrs by NBT reduction assay; format: functional
HL-60 [8] = experiment: Cytotoxicity against human HL60 cells at 2.5 uM after 72 hrs by MTT assay; format: functional; procedure, shortened: as §1
HL-60 [9] = experiment: Cytotoxicity against human HL60 cells at 0.5 uM after 72 hrs by MTT assay; format: functional; procedure, shortened: as §1
HL-60 [10] = experiment: Induction of cell differentiation in human HL60 cells at 2.5 uM after 72 hrs by NBT reduction assay relative to control; format: functional
HL-60 [11] = experiment: Cytotoxicity against human HL60 cells at 5.0 uM after 72 hrs by MTT assay relative to control; format: functional; procedure, shortened: as §1
HL-60 [12] = experiment: Cytotoxicity against human HL60 cells at 2.5 uM after 72 hrs by MTT assay relative to control; format: functional; procedure, shortened: as §1
HL-60 [13] = experiment: Cytotoxicity against human HL60 cells at 1.0 uM after 72 hrs by MTT assay relative to control; format: functional; procedure, shortened: as §1
HL-60 [14] = experiment: Cytotoxicity against human HL60 cells after 72 hrs by MTT assay; format: functional, cell-based; procedure, shortened: as §1
HL-60 [15] = experiment: Induction of cell differentiation in human HL60 cells at 5.0 uM after 72 hrs by NBT reduction assay; format: functional
HL-60 [16] = experiment: Cytotoxicity against human HL60 cells at 2 uM after 72 hrs by MTT assay; format: functional, cell-based; procedure, shortened: as §1
HL-60 [17] = experiment: Induction of cell differentiation in human HL60 cells at 2.0 uM after 72 hrs by NBT reduction assay; format: functional, cell-based
HL-60 [18] = experiment: Effect on morphology in human HL60 cells assessed as population of horseshoe-shape nuclei at 2 uM after 72 hrs; format: functional, cell-based
Procedure, shortened: (§2)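 HL-60 cells (4×10^4) treated 72 h with vehicle, 2 µM compound alone, 2 µM compound plus 5 nM ATRA, 5 nM ATRA, or 1 µM ATRA. Unstained cells examined for spindle shape at 200× magnification. Liu's-stained cells examined by optical microscopy for horseshoe-shaped nuclei.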

HL-60 [19] = experiment: Effect on morphology in human HL60 cells assessed as spindle-shape at 2 uM after 72 hrs; format: functional, cell-based; procedure, shortened: as §2
[20] = Cytotoxicity against human leukocytes after 48 hrs by MTT assay; format: cell-based; conditions: Leukocyte
Procedure, shortened: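 Human normal leukocytes in RPMI-1640 with 10% FBS. Treated with vehicle, compound alone, or compound plus 5 nM ATRA; 48 h per the legend (72 h per methods). Viability by MTT with formazan absorbance at 570 nm; 50% growth-inhibition concentration reported. Means ± SD, four experiments.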

HL-60 [21] = experiment: Cytotoxicity against human HL60 cells at 2 uM after 72 hrs by MTT assay relative to control; format: functional; procedure, shortened: as §1
HL-60 [22] = experiment: Cell cycle arrest in human HL60 cells assessed as increase in G0/G1 phase accumulation at 2 uM after 72 hrs by flow cytometry; format: functional
Procedure, shortened: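 HL-60 cells at 4×10^4 cells/mL, 72 h with vehicle, ATRA (5 nM or 1 µM), 2 µM compound alone, or 2 µM compound plus 5 nM ATRA. Cells fixed in 70% ice-cold ethanol at -20 °C overnight. Stained 30 min at 37 °C in the dark with 1% Triton X-100, 0.1 mg/mL RNase and 4 µg/mL propidium iodide. G0/G1 fraction by flow cytometry; means ± SD, four experiments.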

HL-60 [23] = experiment: Induction of cell differentiation in human HL60 cells at 2.0 uM after 72 hrs by NBT reduction assay relative to control; format: functional
HL-60 [24] = experiment: Induction of cell differentiation in human HL60 cells at 5.0 uM after 72 hrs by NBT reduction assay relative to control; format: functional
HL-60 [25] = experiment: Cytotoxicity against human HL60 cells at 10.0 uM after 72 hrs by MTT assay relative to control; format: functional; procedure, shortened: as §1
HL-60 [26] = experiment: Induction of cell differentiation in human HL60 cells at 10.0 uM after 72 hrs by NBT reduction assay; format: functional
HL-60 [27] = experiment: Cytotoxicity against human HL60 cells at 1.0 uM after 72 hrs by MTT assay relative to ATRA; format: functional; conditions: in the assay text read “relative to control” for “relative to ATRA”; procedure, shortened: as §1
HL-60 [28] = experiment: Cytotoxicity against human HL60 cells at 5.0 uM after 72 hrs by MTT assay; format: functional, cell-based; procedure, shortened: as §1

SMILES	Activity (HL-60 [2])	Activity (HL-60 [5])	Activity (HL-60 [7])	Activity (HL-60 [11])	Activity (HL-60 [12])	Activity (HL-60 [13])	IC50 (HL-60 [14]; Homo sapiens, HL-60, 72 h)	Activity (HL-60 [15])	further results
O=C1/C(=C\c2ccncc2)c2ccccc2N1Cc1ccc2ccccc2c1	Toxic	0.7%	–	–	–	–	–	–	Activity (HL-60 [1]): Toxic; Activity (HL-60 [3]): 0.8%; Activity (HL-60 [4]): 78.2%; Activity (HL-60 [6]): 59.6%
O=C1/C(=C\c2ccncc2)c2ccccc2N1Cc1cccc2ccccc12	0.5%	0.8%	Toxic	–	–	–	–	–	Activity (HL-60 [1]): 90.8%; Activity (HL-60 [8]): Toxic; Activity (HL-60 [9]): 103.6%
CC(c1ccccc1)N1C(=O)/C(=C\c2cccnc2)c2ccccc21 (centres undefined)	0.8%	–	2.5%	19.6%	87%	88%	3.3 µM	–	Activity (HL-60 [10]): 2.5%
O=C1/C(=C\c2ccc3ccccc3n2)c2ccccc2N1Cc1ccccc1	2%	–	2%	12.2%	55.7%	82.7%	2.8 µM	4.4%	–
CC(c1ccccc1)N1C(=O)/C(=C\c2ccncc2)c2ccccc21 (centres undefined)	0.8%	1%	–	–	–	49.2%	–	–	Activity (HL-60 [16]): Toxic; Activity (HL-60 [6]): 66.7%; Activity (HL-60 [17]): Toxic
CC(c1ccccc1)N1C(=O)/C(=C\c2ccccn2)c2ccccc21 (centres undefined)	0.7%	–	0.7%	55.7%	87.1%	90%	5.9 µM	2%	–
O=C1/C(=C\c2ccncc2)c2ccccc2N1Cc1ccccc1	1.2%	0.3%	–	–	24.4%	85.6%	1.9 µM	–	Activity (HL-60 [10]): 7%; Activity (HL-60 [9]): 101%
CC(c1ccccc1)N1C(=O)/C(=C\c2cnc3ccccc3c2)c2ccccc21 (stereo in doubt; 25) [listing 1 of 2 here]	–	–	–	–	–	–	–	–	Activity (HL-60 [18]): Active; Activity (HL-60 [19]): Active
CC(c1ccccc1)N1C(=O)/C(=C\c2cnc3ccccc3c2)c2ccccc21 (stereo in doubt; 25) [listing 2 of 2 here]	0.3%	0.8%	–	–	–	70.9%	–	–	IC50 [20]: 14 µM; Activity (HL-60 [21]): 24.7%; Activity (HL-60 [22]): 49.8%; Activity (HL-60 [23]): 33.9%; IC50 (HL-60 [14]; hl-60): 1.4 µM; Activity (HL-60 [6]): 89.5%
CC(c1ccccc1)N1C(=O)/C(=C/c2cnc3ccccc3c2)c2ccccc21 (centres undefined)	4.3%	0.8%	–	–	–	82.9%	1.4 µM	–	Activity (HL-60 [21]): 25.5%; Activity (HL-60 [23]): 37.7%; Activity (HL-60 [9]): 109.9%
O=C1/C(=C\c2cccnc2)c2ccccc2N1Cc1ccccc1	0.7%	–	0.8%	25.4%	75.9%	93.2%	3.8 µM	2.7%	–
O=C1/C(=C\c2cnc3ccccc3c2)c2ccccc2N1Cc1ccccc1	0.7%	–	0.8%	10.9%	70.6%	–	3.2 µM	–	Activity (HL-60 [1]): 117.4%; Activity (HL-60 [24]): 23.6%
CC(c1ccccc1)N1C(=O)/C(=C\c2ccc3ccccc3n2)c2ccccc21 (centres undefined)	0.8%	–	1%	18.5%	81.3%	–	3.4 µM	–	Activity (HL-60 [1]): 103.2%; Activity (HL-60 [24]): 15%
O=C1/C(=C\c2ccnc3ccccc23)c2ccccc2N1Cc1ccccc1	0.8%	–	–	73.8%	–	85.2%	10.6 µM	2.1%	Activity (HL-60 [25]): 51.2%; Activity (HL-60 [26]): 4.7%
O=C1/C(=C\c2ccccn2)c2ccccc2N1Cc1ccccc1	0.7%	–	0.7%	24.7%	–	–	3.6 µM	3.4%	Activity (HL-60 [1]): 116.6%; Activity (HL-60 [8]): 98.5%
O=C1/C(=C\c2cc[n+]([O-])cc2)c2ccccc2N1Cc1ccccc1	1.6%	–	3.2%	22%	43.4%	–	2.9 µM	–	Activity (HL-60 [27]): 90%; Activity (HL-60 [24]): 11.5%
CC(c1ccccc1)N1C(=O)/C(=C\c2cnc3ccccc3c2)c2ccccc21 (stereo in doubt; 25Z)	3.8%	1.3%	–	–	–	82.3%	1.5 µM	–	Activity (HL-60 [21]): 20.3%; Activity (HL-60 [23]): 40.8%; Activity (HL-60 [9]): 116.1%
CC(c1ccccc1)N1C(=O)/C(=C\c2ccnc3ccccc23)c2ccccc21 (centres undefined)	1.2%	–	–	–	31%	72.6%	–	Toxic	Activity (HL-60 [10]): 20.8%; Activity (HL-60 [28]): Toxic
